The text below walks through data of ChEMBL document CHEMBL4152184, “NB 06: From a simple lysosomotropic aSMase inhibitor to tools for elucidating the role of lysosomes in signaling apoptosis and LPS-induced inflammation” (Eur J Med Chem, 2018).

Test [1] has as its system MONO-MAC-6. In words: Upregulation of HSPA1A mRNA expression level in LPS-stimulated human MONO-MAC-6 cells preincubated for 30 mins followed by LPS stimulation measured after 4 hrs by qRT-PCR analysis relative to control. The format is functional. For orientation: Quantitative PCR measures a nucleic acid by following its amplification.
For test [2], the system named is MONO-MAC-6. In words: Upregulation of CXCL3 mRNA expression level in LPS-stimulated human MONO-MAC-6 cells at 5 uM preincubated for 30 mins followed by LPS stimulation measured after 6 hrs by oligonucleotide array hybridization assay (reference value: 5.74). The class given is functional.
Test [3] concerns MONO-MAC-6. In words: Upregulation of CCL4 mRNA expression level in human MONO-MAC-6 cells at 5 uM incubated for 30 mins measured after 1 hr by oligonucleotide array hybridization assay relative to control. The format is functional.
Test [4] concerns MONO-MAC-6. In words: Downregulation of CXCL2 mRNA expression level in human MONO-MAC-6 cells at 5 uM incubated for 30 mins measured after 1 hr by qRT-PCR method relative to control. The class given is functional.
Test [5] has as its system MONO-MAC-6. In words: Upregulation of CXCL10 mRNA expression level in LPS-stimulated human MONO-MAC-6 cells at 5 uM preincubated for 30 mins followed by LPS stimulation measured after 2 hrs by oligonucleotide array hybridization assay (reference value: 1.73). The format is functional.
Test [6] deals with MONO-MAC-6. Put plainly: Downregulation of IL-6 mRNA expression level in human MONO-MAC-6 cells at 5 uM incubated for 30 mins measured after 1 hr by qRT-PCR method relative to control. The format is functional.
For test [7], the target named is T1, Acid ceramidase (Homo sapiens) (UniProt Q13510).
T1 sequence (whole entry): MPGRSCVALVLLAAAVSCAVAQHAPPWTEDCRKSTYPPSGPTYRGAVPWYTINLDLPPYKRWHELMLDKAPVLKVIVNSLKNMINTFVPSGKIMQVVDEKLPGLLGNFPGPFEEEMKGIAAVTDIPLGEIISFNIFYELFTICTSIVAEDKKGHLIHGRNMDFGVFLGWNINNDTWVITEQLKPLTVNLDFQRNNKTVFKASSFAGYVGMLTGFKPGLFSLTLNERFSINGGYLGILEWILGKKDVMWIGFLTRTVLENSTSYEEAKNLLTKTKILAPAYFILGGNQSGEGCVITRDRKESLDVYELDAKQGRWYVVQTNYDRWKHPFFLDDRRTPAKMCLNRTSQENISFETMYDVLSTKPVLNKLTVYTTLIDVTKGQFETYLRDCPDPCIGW
Put plainly: Inhibition of exogenous C6-ceramid-stimulated acid ceramidase in human PBMC assessed as ratio of C16-ceramide/lipid phosphate level at 10 uM preincubated for 30 mins followed by C6-ceramid stimulation measured after 4 hrs by HPLC method (reference value: 2.19). The format is cell-based. The essentials:
(§1)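 Human macrophages from primary culture were preincubated 30 min with 10 µM compound. They were then stimulated 4 h with mmLDL (54 µg/mL), TNFalpha (3 ng/mL) or exogenous C6-ceramide (10 µM), or left unstimulated. Individual ceramide species (C16 and C24:1) were quantified in the cell lipid extracts.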

Test [8] relates to MONO-MAC-6. In words: Downregulation of CXCL3 mRNA expression level in human MONO-MAC-6 cells at 5 uM incubated for 30 mins measured after 6 hrs by oligonucleotide array hybridization assay relative to control. The class given is functional. The gist of the method:
(§2)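 Total RNA was isolated, transcribed and labeled with DY-647 dye, then co-hybridized with DY-548-labeled cDNA from untreated cells on an inflammation oligonucleotide chip (780 gene probes). Differential expression >1.5 was taken as significant.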

The test system of test [9] is MONO-MAC-6. Put plainly: Downregulation of CXCL3 mRNA expression level in LPS-stimulated human MONO-MAC-6 cells at 5 uM preincubated for 30 mins followed by LPS stimulation measured after 1 hr by oligonucleotide array hybridization assay (reference value: 1.18). The class given is functional. The essentials:
as §2

Test [10] has as its system MONO-MAC-6. Put plainly: Upregulation of TNFalpha mRNA expression level in LPS-stimulated human MONO-MAC-6 cells at 5 uM preincubated for 30 mins followed by LPS stimulation measured after 4 hrs by qRT-PCR method (reference value: 4.32). The format is functional.
The test system of test [11] is MONO-MAC-6. In words: Upregulation of TNFalpha mRNA expression level in LPS-stimulated human MONO-MAC-6 cells at 5 uM preincubated for 30 mins followed by LPS stimulation measured after 1 hr by qRT-PCR method (reference value: 1.08). The format is functional.
The subject of test [12] is MONO-MAC-6. Put plainly: Downregulation of PTX3 mRNA expression level in LPS-stimulated human MONO-MAC-6 cells at 5 uM preincubated for 30 mins followed by LPS stimulation measured after 1 hr by oligonucleotide array hybridization assay (reference value: 1.10). The format is functional. The essentials: as §2
In test [13] the test system is MONO-MAC-6. In words: Downregulation of CXCL2 mRNA expression level in human MONO-MAC-6 cells at 5 uM incubated for 30 mins measured after 6 hrs by oligonucleotide array hybridization assay relative to control. The format is functional. The gist of the method:
as §2

The subject of test [14] is MONO-MAC-6. Put plainly: Downregulation of PTX3 mRNA expression level in human MONO-MAC-6 cells at 5 uM incubated for 30 mins measured after 6 hrs by oligonucleotide array hybridization assay relative to control. The format is functional. The gist of the method:
as §2

Test [15] concerns MONO-MAC-6. In words: Downregulation of TNFalpha mRNA expression level in human MONO-MAC-6 cells at 5 uM incubated for 30 mins measured after 6 hrs by qRT-PCR method relative to control. The format is functional.
Test [16] concerns MONO-MAC-6. In words: Upregulation of IL-6 mRNA expression level in LPS-stimulated human MONO-MAC-6 cells at 5 uM preincubated for 30 mins followed by LPS stimulation measured after 2 hrs by qRT-PCR method (reference value: […]). The format is functional.
In test [17] the test system is MONO-MAC-6. Put plainly: Downregulation of CXCL2 mRNA expression level in LPS-stimulated human MONO-MAC-6 cells at 5 uM preincubated for 30 mins followed by LPS stimulation measured after 6 hrs by oligonucleotide array hybridization assay (reference value: 9.41). The format is functional. The gist of the method:
as §2

In test [18] the target is T1, Acid ceramidase (Homo sapiens). In words: Inhibition of mmLDL-stimulated acid ceramidase in human PBMC assessed as ratio of C24:1-ceramide/lipid phosphate level at 10 uM preincubated for 30 mins followed by mmLDL stimulation measured after 4 hrs by HPLC method (reference value: 1.16). The format is cell-based. The essentials:
as §1

Test [19] concerns MONO-MAC-6. Put plainly: Downregulation of PTX3 mRNA expression level in LPS-stimulated human MONO-MAC-6 cells at 5 uM preincubated for 30 mins followed by LPS stimulation measured after 6 hrs by oligonucleotide array hybridization assay (reference value: 3.18). The class given is functional. The gist of the method:
as §2

For test [20], the system named is MONO-MAC-6. In words: Downregulation of PTGS2 mRNA expression level in human MONO-MAC-6 cells at 5 uM incubated for 30 mins measured after 1 hr by oligonucleotide array hybridization assay relative to control. The format is functional. The gist of the method:
as §2

The test system of test [21] is MONO-MAC-6. In words: Downregulation of CXCL2 mRNA expression level in human MONO-MAC-6 cells at 5 uM incubated for 30 mins measured after 6 hrs by qRT-PCR method relative to control. The class given is functional.

For `COc1ccc(CCN(C)CCCn2c3ccccc3c3ccccc32)cc1`, the “fold change (FC)” value in test [1] turned out to be 2.67; in test [2] it was 1.15; in test [3], 1.22; in test [4], 1.01; in [5], 1.63; in test [6] it was 1.04. Further, the “fold change (FC)” value in [8] came to 4.67; in test [9] it was 1.24; in [10] it was 1.37; in test [11], 1.23; in test [12] it was 1.02; in test [13] it was 5.44. Moreover, the “fold change (FC)” value in test [14] is 3.91; in test [15] it was 2.08; in [16] it was 6.12; in test [17], 1.01; in [19] it was 1.05; in [20] it was 1.1. Also, in test [21], the “fold change (FC)” value was 4.71. Moreover, the values for the Ratio in [7] and in [18] were 0.47 and 2.45, respectively.
